For orientation: inhibition means the relative decrease from the control value, in per cent. The IC50 is the point on the concentration scale where inhibition reaches its midpoint.

Values joined by “and” are separate entries in the source; they are usually repeats but may differ in a detail not shown here. Equal entries are not always repeated. Where two headings read alike, the source gives them in different places.

The target of one assay is T-Cav3.2-channel (Mus musculus, UniProt O88427). Put plainly: Whole-cell patch clamp inhibition of T-Cav3.2 channel in mouse DRG neurons. Type of assay: cell-based. In outline:
(§1)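 Lumbar DRG neurons from 1–6 month-old C57 mice, digested in HBSS with 1 mg/mL collagenase and 0.5 mg/mL trypsin (35°C, 45–50 min). Neurons triturated, plated on poly-L-ornithine coverslips and kept in modified Krebs solution at 21°C. Whole-cell voltage clamp at room temperature. Compound applied by rapid local solution exchange; currents normalized to control to give % inhibition; sigmoidal dose-response fits.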

The next assay relates to Na-channel. As to the kind of experiment: Whole-cell patch clamp inhibition of Na-channel in mouse DRG neurons. Format: cell-based. The settings on record: for IC50: read-out: IC50, Na- channel in DRG neurons. In outline:
as §1

A further assay deals with PTZ-induced seizures. As to the kind of experiment: Pentylenetetrazole. The conditions noted are these: 30 mg/Kg; for Inhibition ratio (%) of fatality in PTZ-model of mice: 20-min observation period, 100 minus death ratio; for Latency to fatality (minutes) in PTZ model of mice: first 20 minutes of testing. Type of assay: in vivo, mouse. In outline: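 Mice received pentylenetetrazol at 40 mg/kg by intraperitoneal injection; test compound groups were compared with vehicle (2% DMSO in 0.5% hydroxypropyl cellulose), […]. Deaths were recorded within a 20-min cutoff. Inhibition ratio was 100 minus the % of mice that died. Latency to fatality was recorded per mouse as mean ± SEM. Experimenters were blinded.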

Another assay has as its system K-channel. Put plainly: Whole-cell patch clamp inhibition of K-channel. Type of assay: cell-based. The conditions noted are these: mouse DRG neurons. Put shortly: as §1
For assay [1], the target named is Cav3.2 channels expressed in HEK-293 cells (Homo sapiens, UniProt O95180). Put plainly: Whole-cell patch clamp inhibition of Cav3.2 channels expressed in HEK293 cells. Format: cell-based. In outline:
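Tetracycline-inducible HEK293 line, G418-selected, reseeded on poly-D-lysine coverslips; Cav3.2 induced after 24 h with 1 µg/mL tetracycline. Whole-cell voltage clamp at room temperature. External solution: choline-Cl/TEA-Cl with 2 mM CaCl2. Internal solution: CsCl/EGTA. Holding potential -100 mV, then 100 ms depolarizing steps of 10 mV at 10 s intervals. Compound applied by rapid solution exchange; currents normalized to control; sigmoidal dose-response fits.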

In assay [2] the test system is pentylenetetrazole-induced seizures. The conditions noted are these: 30 mg/Kg; cited from earlier work.
The next assay concerns L-type calcium channels. The conditions noted are these: read-out: IC50, L-type calcium channels; cited from earlier work.
For another assay, the system named is T-type calcium channels. The settings on record: read-out: IC50, T-type calcium channels; cited from earlier work.
Setting [3] is: DRG neuron, read-out: Inhibition (%) of T-Cav3.2- channel in DRG neurons.

Sequence of T-Cav3.2-channel (O88427 whole entry): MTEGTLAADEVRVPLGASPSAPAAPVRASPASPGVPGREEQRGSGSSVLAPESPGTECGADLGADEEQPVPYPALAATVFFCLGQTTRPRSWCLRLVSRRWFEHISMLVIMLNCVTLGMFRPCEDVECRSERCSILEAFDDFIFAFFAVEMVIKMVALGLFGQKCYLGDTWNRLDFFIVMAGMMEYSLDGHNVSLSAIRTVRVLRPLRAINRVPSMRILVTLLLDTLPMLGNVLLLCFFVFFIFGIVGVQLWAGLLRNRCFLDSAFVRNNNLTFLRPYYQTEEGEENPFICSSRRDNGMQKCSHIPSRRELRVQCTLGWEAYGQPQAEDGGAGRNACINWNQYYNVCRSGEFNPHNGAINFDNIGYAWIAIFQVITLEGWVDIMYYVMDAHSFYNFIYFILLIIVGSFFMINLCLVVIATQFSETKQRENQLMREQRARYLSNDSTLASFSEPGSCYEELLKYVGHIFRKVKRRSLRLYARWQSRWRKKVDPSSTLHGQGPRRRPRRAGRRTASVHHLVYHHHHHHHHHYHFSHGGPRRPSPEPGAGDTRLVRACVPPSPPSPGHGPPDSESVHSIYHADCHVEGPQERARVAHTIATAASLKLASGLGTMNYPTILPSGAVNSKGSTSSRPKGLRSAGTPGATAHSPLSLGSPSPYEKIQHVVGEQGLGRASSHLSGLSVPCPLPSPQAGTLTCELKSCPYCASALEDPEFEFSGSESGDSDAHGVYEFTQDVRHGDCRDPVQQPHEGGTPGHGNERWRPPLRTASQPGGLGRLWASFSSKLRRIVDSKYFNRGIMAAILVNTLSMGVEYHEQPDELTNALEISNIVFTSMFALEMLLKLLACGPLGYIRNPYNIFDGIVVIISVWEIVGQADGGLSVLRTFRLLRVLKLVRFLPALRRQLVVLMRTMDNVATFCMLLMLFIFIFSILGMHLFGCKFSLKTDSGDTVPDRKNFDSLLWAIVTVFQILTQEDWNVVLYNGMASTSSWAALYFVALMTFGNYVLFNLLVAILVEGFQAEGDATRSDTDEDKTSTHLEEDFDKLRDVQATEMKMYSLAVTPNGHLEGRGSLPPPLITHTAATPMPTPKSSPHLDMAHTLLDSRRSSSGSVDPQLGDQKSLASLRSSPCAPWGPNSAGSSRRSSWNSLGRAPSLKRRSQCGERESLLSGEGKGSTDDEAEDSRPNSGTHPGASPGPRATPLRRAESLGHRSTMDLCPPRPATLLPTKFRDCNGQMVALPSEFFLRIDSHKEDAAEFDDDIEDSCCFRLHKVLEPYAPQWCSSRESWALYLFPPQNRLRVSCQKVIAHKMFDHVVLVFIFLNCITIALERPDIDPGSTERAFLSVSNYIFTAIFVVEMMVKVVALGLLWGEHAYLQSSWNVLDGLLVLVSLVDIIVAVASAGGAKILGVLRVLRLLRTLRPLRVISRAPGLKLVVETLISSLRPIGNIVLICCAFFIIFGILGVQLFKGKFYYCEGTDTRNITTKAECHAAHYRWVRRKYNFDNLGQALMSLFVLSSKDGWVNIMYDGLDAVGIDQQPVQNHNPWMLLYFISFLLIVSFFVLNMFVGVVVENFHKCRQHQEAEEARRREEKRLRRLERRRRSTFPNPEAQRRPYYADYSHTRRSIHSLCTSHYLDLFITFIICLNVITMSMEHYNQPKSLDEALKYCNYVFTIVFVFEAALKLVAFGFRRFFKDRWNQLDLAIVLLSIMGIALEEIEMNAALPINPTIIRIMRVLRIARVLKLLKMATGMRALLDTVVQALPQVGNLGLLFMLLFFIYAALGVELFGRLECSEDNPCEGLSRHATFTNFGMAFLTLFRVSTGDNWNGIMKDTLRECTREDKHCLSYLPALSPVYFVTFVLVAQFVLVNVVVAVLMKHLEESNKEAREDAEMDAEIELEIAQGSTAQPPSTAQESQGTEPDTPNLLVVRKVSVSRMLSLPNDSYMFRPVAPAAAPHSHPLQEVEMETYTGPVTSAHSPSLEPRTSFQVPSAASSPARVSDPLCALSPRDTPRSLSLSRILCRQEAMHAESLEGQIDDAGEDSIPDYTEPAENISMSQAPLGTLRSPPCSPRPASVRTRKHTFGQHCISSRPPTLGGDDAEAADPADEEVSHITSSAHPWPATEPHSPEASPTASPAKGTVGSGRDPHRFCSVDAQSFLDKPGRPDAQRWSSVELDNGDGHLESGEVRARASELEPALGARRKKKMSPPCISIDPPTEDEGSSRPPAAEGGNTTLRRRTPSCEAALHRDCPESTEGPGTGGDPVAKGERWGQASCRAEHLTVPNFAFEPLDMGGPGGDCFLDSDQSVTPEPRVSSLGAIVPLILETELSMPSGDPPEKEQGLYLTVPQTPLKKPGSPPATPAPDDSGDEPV
Sequence of Cav3.2 channels expressed in HEK-293 cells (O95180 whole entry): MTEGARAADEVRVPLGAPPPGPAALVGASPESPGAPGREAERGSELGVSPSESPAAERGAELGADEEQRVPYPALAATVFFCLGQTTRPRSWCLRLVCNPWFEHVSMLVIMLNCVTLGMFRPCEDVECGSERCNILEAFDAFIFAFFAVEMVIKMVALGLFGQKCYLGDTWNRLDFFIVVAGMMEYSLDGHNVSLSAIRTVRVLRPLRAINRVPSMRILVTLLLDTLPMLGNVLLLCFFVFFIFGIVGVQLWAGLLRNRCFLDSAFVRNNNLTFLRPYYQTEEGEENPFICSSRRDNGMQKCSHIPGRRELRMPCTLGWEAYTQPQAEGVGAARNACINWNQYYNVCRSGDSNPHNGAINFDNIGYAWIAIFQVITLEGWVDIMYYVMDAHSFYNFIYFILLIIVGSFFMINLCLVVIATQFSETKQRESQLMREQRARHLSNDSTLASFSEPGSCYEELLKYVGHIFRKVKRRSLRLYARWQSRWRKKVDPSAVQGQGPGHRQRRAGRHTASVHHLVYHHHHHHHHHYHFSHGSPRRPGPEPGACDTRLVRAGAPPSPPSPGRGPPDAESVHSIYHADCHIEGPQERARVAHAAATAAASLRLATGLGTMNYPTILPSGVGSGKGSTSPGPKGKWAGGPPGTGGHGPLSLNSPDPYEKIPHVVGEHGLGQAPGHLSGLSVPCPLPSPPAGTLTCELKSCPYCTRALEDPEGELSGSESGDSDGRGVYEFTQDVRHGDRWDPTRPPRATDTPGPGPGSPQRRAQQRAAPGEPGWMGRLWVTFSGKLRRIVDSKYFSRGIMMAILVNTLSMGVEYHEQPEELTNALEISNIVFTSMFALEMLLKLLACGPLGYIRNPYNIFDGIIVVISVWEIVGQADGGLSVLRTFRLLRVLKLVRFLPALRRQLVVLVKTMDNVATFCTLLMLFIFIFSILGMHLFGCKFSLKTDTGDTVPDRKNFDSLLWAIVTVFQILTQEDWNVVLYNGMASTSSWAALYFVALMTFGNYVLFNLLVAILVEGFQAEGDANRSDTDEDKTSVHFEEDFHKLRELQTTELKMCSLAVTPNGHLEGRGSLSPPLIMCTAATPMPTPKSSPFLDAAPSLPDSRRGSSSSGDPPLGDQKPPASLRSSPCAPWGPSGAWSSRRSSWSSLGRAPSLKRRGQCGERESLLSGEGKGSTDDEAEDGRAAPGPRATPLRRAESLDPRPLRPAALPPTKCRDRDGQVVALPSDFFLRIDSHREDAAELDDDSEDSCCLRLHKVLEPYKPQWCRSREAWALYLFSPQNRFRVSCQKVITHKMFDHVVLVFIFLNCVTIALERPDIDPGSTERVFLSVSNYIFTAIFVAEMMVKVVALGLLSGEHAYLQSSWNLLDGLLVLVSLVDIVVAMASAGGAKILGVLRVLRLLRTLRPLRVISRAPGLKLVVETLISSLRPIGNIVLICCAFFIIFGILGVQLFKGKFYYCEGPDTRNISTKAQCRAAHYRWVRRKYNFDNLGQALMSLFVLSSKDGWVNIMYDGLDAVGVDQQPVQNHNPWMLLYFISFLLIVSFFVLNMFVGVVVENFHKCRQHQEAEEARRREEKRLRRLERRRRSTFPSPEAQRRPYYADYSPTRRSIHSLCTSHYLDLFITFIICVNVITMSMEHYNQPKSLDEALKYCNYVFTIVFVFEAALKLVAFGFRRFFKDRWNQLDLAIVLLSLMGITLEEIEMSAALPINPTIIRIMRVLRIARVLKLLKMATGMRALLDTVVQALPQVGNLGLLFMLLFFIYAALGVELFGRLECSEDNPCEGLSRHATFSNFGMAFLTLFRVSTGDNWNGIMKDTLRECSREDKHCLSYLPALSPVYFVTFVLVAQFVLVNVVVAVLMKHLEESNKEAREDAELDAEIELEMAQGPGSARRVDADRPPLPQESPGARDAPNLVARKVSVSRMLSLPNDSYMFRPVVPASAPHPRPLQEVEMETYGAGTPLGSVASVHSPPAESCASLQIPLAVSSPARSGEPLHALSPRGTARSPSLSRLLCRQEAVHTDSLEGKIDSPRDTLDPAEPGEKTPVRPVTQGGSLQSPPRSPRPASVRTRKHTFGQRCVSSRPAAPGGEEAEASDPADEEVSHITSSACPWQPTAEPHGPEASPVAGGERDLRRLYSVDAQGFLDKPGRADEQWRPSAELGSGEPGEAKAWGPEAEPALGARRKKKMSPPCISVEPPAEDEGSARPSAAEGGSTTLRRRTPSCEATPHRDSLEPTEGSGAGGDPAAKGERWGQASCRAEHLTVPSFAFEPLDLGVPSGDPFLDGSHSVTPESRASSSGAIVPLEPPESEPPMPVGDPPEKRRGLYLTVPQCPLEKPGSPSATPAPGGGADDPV

Regarding `O=C1c2cc(Cl)c(Cl)cc2C(=O)N1c1nnc(-c2ccc(Cl)s2)o1` [Compound 6, 5,6-Dichloro-2-(5-(5-chlorothiophen-2-yl)-1,3,4-oxadiazol-2-yl)isoindoline-1,3-dione], at T-Cav3.2-channel (setting [3]), the inhibition at 3.3 µM stood at 9.8%. For the same compound, the “Inhibition (%) of Na- channel in DRG neurons” value (“Inhibition (%) of Na- channel” for short) with Na-channel (3.3 µM) is 100 (3.3 µM) (n=1) %. Further, in the assay with PTZ-induced seizures, the “Inhibition ratio (%) of fatality in PTZ-model of mice” value (“Inhibition ratio (%) of fatality” below) was 0% and 0 (n=8) %; the “Latency to fatality (minutes) in PTZ model of mice” value (“Latency to fatality (minutes)” below) was 1.9±0.3 (n=8) minutes. Further, the “Inhibition (%) of K-channel in DRG neurons, IA (rapid inactivating potassium current)” value in the assay on K-channel (3.3 µM, IA) was −11.6%. The “Inhibition (%) of K-channel in DRG neurons, IKd (delayed rectifier potassium current)” value in the assay with K-channel (3.3 µM, IKd) is reported as −17.8%.
As for `O=C(CCc1cccc(Cl)c1)Nc1nnc(-c2ccc(Cl)s2)o1` [Compound 7, 3-(3-Chlorophenyl)-N-(5-(5-chlorothiophen-2-yl)-1,3,4-oxadiazol-2-yl)propanamide], on T-Cav3.2-channel (setting [3]), the inhibition at 1 µM was 20.4 ± 1.9%. For the same compound, the “Inhibition (%) of Na- channel” value in the assay on Na-channel (3.3 µM) is on record as 82.2 (3.3 μM) (n=1) %. For the same compound, in the assay on PTZ-induced seizures, the “Inhibition ratio (%) of fatality” value is 30% and 28.6 (n=7) %; the “Latency to fatality (minutes)” value is 13.6±1.8 (n=7) minutes. In the assay on K-channel (3.3 µM, IA), the “Inhibition (%) of K-channel in DRG neurons, IA (rapid inactivating potassium current)” value is reported as −26.0%. Also, the “Inhibition (%) of K-channel in DRG neurons, IKd (delayed rectifier potassium current)” value in the assay on K-channel (3.3 µM, IKd) is listed as −15.6%.
Take `O=C(Nc1nnc(-c2ccc(Cl)s2)o1)c1ccccc1` [Compound 8, N-(5-(5-Chlorothiophen-2-yl)-1,3,4-oxadiazol-2-yl)benzamide]: on T-Cav3.2-channel (setting [3]), the inhibition at 1 µM was determined as 24.4 ± 9.6%. Besides, the “Inhibition (%) of Na- channel” value in the assay on Na-channel (1 µM) is recorded as −71.8 (n=1) %. Further, the “Inhibition (%) of K-channel in DRG neurons, IA (rapid inactivating potassium current)” value in the assay with K-channel (1 µM, IA) is −18.7%. The “Inhibition (%) of K-channel in DRG neurons, IKd (delayed rectifier potassium current)” value in the assay on K-channel (1 µM, IKd) is reported as −28.6%.
Consider `O=C(CN1CCC(C(=O)Nc2nnc(-c3ccc(Cl)s3)o2)CC1)Nc1ccccc1` [Compound 9, 1-((Phenylcarbamoyl)methyl)-N-(5-(5-chlorothiophen-2-yl)-1,3,4-oxadiazol-2-yl)piperidine-4-carboxamide], for which, at T-Cav3.2-channel (setting [3]), the inhibition at 1 µM is 79.5%.
On the same count and under the same terms, then `O=C(CCc1cccc(Cl)c1)Nc1nnc(-c2ccccc2)o1` [Compound 10, 3-(3-Chlorophenyl)-N-(5-phenyl-1,3,4-oxadiazol-2-yl)propanamide], with 5%.
At T-Cav3.2-channel, `O=C(Nc1nnc(-c2ccccc2)o1)c1ccc(Cl)s1` [Compound 11, 5-Chloro-N-(5-phenyl-1,3,4-oxadiazol-2-yl)thiophene-2-carboxamide] gave an IC50 of 930 nM. Also, the inhibition at 1 µM on T-Cav3.2-channel (setting [3]) was 50 ± 9.7%. Besides, the “Inhibition (%) of Na- channel” value in the assay on Na-channel (1 µM) was 16.5±8.9 (n=7) %. Also, in the assay with PTZ-induced seizures, the “Inhibition ratio (%) of fatality” value was 72.1% and 72.7 (n=11) %; the “Latency to fatality (minutes)” value was 15.3±2.4 (n=11) minutes. Besides, the “Inhibition (%) of K-channel in DRG neurons, IA (rapid inactivating potassium current)” value with K-channel (1 µM, IA) turned out to be 18.9±11.8%. In the assay on K-channel (1 µM, IKd), the “Inhibition (%) of K-channel in DRG neurons, IKd (delayed rectifier potassium current)” value came out at 24.1±14.6%.
`c1ccc(-c2nnc(N3CCCCC3)o2)cc1` [Compound 12, 1-(5-Phenyl-1,3,4-oxadiazol-2-yl)piperidine]: the inhibition at 1 µM in assay [1] (HEK293, read-out: Inhibition (%) of T-Cav3.2- channel in HEK293 cells) is 64.6%; on T-Cav3.2-channel (setting [3]) it was 44.2 ± 5.6%. Moreover, the “Inhibition (%) of Na- channel” value in the assay with Na-channel (1 µM) turned out to be 25.7±6.3%. In addition, the IC50 with Na-channel was 2100 nM; in the assay with K-channel (read-out: IC50, K-channel IA in DRG neurons, IA), 19600 nM; in the assay on K-channel (read-out: IC50, K-channel IKd in DRG neurons, IKd), 2600 nM. In addition, in the assay on K-channel (1 µM, IA), the “Inhibition (%) of K-channel in DRG neurons, IA (rapid inactivating potassium current)” value worked out at 21.9±8.6%. Further, the “Inhibition (%) of K-channel in DRG neurons, IKd (delayed rectifier potassium current)” value in the assay with K-channel (1 µM, IKd) is given as 31.6±5.5%.
On to `O=C(CN1CCCCC1)Nc1nnc(-c2ccccc2)o1` [Compound 13, N-(5-Phenyl-1,3,4-oxadiazol-2-yl)-2-(piperidin-1-yl)acetamide], for which the inhibition at 1 µM on T-Cav3.2-channel (setting [3]) worked out at 55.4 ± 28.7%. Also, in the assay on Na-channel (1 µM), the “Inhibition (%) of Na- channel” value is −2.7 (n=1) %. Further, in the assay on PTZ-induced seizures, the “Inhibition ratio (%) of fatality” value is 0 (n=7) % and the “Latency to fatality (minutes)” value is 3.7±1.8 (n=7) minutes. Moreover, in the assay on K-channel (1 µM, IA), the “Inhibition (%) of K-channel in DRG neurons, IA (rapid inactivating potassium current)” value is 19.9%. Moreover, the “Inhibition (%) of K-channel in DRG neurons, IKd (delayed rectifier potassium current)” value in the assay on K-channel (1 µM, IKd) was 36.5%.
As to `N#CC1CCN(CC(=O)Nc2nnc(-c3ccccc3)o2)CC1` [Compound 14, 2-(4-Cyanopiperidin-1-yl)-N-(5-phenyl-1,3,4-oxadiazol-2-yl)acetamide], on T-Cav3.2-channel (setting [3]), the inhibition at 1 µM was determined as 69.6 ± 6.2%. Further, the “Inhibition (%) of Na- channel” value in the assay on Na-channel (1 µM) is given as −4.7 (n=1) %. In addition, in the assay with PTZ-induced seizures, the “Inhibition ratio (%) of fatality” value is reported as 14 (n=7) % and the “Latency to fatality (minutes)” value was 11.8±2.5 (n=7) minutes. The “Inhibition (%) of K-channel in DRG neurons, IA (rapid inactivating potassium current)” value in the assay on K-channel (1 µM, IA) was 12.9%. Also, in the assay with K-channel (1 µM, IKd), the “Inhibition (%) of K-channel in DRG neurons, IKd (delayed rectifier potassium current)” value was determined as 30.0%.
As for `O=C(Nc1nnc(-c2ccccc2F)o1)c1ccc(Cl)s1` [Compound 15, 5-Chloro-N-(5-(2-fluorophenyl)-1,3,4-oxadiazol-2-yl)thiophene-2-carboxamide], the inhibition at 1 µM on T-Cav3.2-channel (setting [3]) is 60.9%.
With `CC(C)(C)NC(=O)CN1CCC(CNC(=O)c2cc(F)cc(Cl)c2)CC1` [Compound Z944, reference compound], in assay [1] (0.25 µM, HEK293 cells), the “Inhibition (%) of T-Cav3.2- channel in HEK293 cells” value is reported as 74.5±7.8 (0.25 µM, in HEK293 cells) (n=6) %. For the same compound, the “Inhibition (%) of Na- channel” value with Na-channel (1 µM) is given as 49.7±6%. Besides, in the assay on Na-channel, the IC50 was 510 nM. Moreover, the “Protective effect on seizures, pentylenetetrazole-induced fatality rat model” value in assay [2] is on record as 33%. Besides, in the assay on PTZ-induced seizures, the “Inhibition ratio (%) of fatality” value was 33% and 33.3 (n=6) %; the “Latency to fatality (minutes)” value is reported as 15.2±3.1 (n=6) minutes. In the assay with K-channel (1 µM, IA), the “Inhibition (%) of K-channel in DRG neurons, IA (rapid inactivating potassium current)” value is 34.5±15.0%. Moreover, in the assay with K-channel (1 µM, IKd), the “Inhibition (%) of K-channel in DRG neurons, IKd (delayed rectifier potassium current)” value is listed as 44.9±17.7%.
As to `COCC(=O)O[C@]1(CCN(C)CCCc2nc3ccccc3[nH]2)CCc2cc(F)ccc2[C@@H]1C(C)C` [Mibefradril], the half-inhibitory concentration (IC50) is 3000 nM in the assay with L-type calcium channels and 100 nM in the assay with T-type calcium channels.

Source of the values: article PMC7413294 (Heterocycles, 2019).
